HSP90 inh: inhibitors of HSP90 luciferase refolding in rabbit reticulocyte lysate | luciferase refolding luminescence, 3 h | inhibition, % at 5.6 µM | actives 0.91% (n = 290,000);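 active = inhibition above the screen-wide mean plus 3 SD, computed separately per campaign, cut at about 16% in these data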;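 also: inhibitors lower the luminescence because luciferase stays unfolded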
SENP1 inh: SENP1 (human) catalytic domain inhibition. Q9P0U3. recombinant SENP1 catalytic domain, CyPet-SUMO1-YPet FRET cleavage. inhibition, % at 10 µM. actives 0.21% (n = 360,000);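 active = inhibition at least 30% at 10 µM, raw YFP signal under a set limit, fluorescence ratio 0.5 to 1.5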
Target sequence (Q9P0U3 419-644 limits assumed): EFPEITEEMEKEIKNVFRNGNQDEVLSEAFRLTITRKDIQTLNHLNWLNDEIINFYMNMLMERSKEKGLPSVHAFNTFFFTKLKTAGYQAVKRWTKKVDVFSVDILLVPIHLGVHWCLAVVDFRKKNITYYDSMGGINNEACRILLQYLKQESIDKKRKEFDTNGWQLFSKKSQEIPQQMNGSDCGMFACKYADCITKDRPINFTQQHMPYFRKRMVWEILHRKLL
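Assay system: hSENP1 catalytic domain, recombinant. Amount: SENP1 enzyme, 20 pM final. Schedule: 50 min reaction, RT, dark. Technique: FRET, CFP and YFP emission. Control set: no-enzyme wells low, DMSO-plus-enzyme wells high control.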
SENP8 block-1: blocks human SENP8 cleavage of Nedd8 substrate. Q96LD8. recombinant SENP8, Nedd8 substrate fluorescence. inhibition, % at 20 µM. actives 0.64% (n = 360,000); in the data active = inhibition mostly above about 40%, no sharp cut-off; inactive = mostly below about 27%
SENP6 block: blocks the human protease SENP6 | Q9GZR1 | Recombinant SENP6 catalytic domain, aminoluciferin luminescence | inhibition, % at 10 µM | actives 1.8% (n = 330,000);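 active = inhibition above about 50% at the single tested dose, limit read from the data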
SENP7 inh: blocks the human protease SENP7. inhibition, % at 5 µM. actives 1.5% (n = 330,000). AID 434973. recombinant SENP7, Z-RLRGG-aminoluciferin luminescence, 40 min;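 active = inhibition above about 50% at the single test dose, limit read from the data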
SENP8 block-2: blocks the human protease SENP8; actives 1.2% (n = 330,000); Q96LD8; AID 2540; purified SENP8, Z-RLRGG-aminoluciferin cleavage, luminescence; inhibition, % at 10 µM; in the data active = inhibition above about 50%
SENP8 conf: human SENP8 inhibition, confirmed; shares compounds with SENP7 inh; Recombinant SENP8, Z-RLRGG-aminoluciferin luminescence, 60 min; inhibition, % at 12.5 µM; actives 40% (n = 6,200); AID 488912;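 active = mean inhibition across replicates above about 50%, limit read from the data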
SENP6 confirm: human SENP6 inhibition, confirmed. shares compounds with SENP7 inh. recombinant SENP6, Z-RLRGG-aminoluciferin luminescence. inhibition, % at 12.5 µM. actives 58% (n = 6,200)
SENP7 conf: confirmation of human SENP7 protease inhibitors; shares compounds with SENP7 inh; recombinant SENP7, Z-RLRGG-aminoluciferin luminescence, 40 min; inhibition, % at 12.5 µM; actives 69% (n = 6,200); AID 488917
Casp3 SENP sel: caspase-3 inhibition (SENP selectivity assay) | inhibition, % at 12.5 µM | actives 60% (n = 6,200) | shares compounds with SENP7 inh | purified caspase-3, Z-DEVD-aminoluciferin luminescence, 60 min;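 active = mean inhibition above about 50%, limit read from the data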
Target sequence (P42574 28-227 limits assumed): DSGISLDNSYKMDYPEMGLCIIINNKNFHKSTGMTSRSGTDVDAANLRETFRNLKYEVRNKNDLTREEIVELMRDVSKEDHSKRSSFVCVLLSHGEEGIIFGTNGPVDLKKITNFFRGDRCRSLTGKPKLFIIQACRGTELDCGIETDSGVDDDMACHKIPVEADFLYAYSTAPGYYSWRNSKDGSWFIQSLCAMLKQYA
Luc interf: counter-screen for SENP inhibitors: luminescence interference. Pre-incubated SENP8/Z-RLRGG-aminoluciferin, luciferase luminescence interference. inhibition, % at 12.5 µM. actives 39% (n = 6,200). shares compounds with SENP7 inh. AID 488919;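 active = mean inhibition above about 50% when retested at one dose, limit read from the data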
A number is an active result; n = inactive; x = not tested or not shown. This is a sample that favours compounds with a hit; in the whole collection about 2.9% have one here.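 The calls were made as follows, unless noted: active = mean inhibition above about 50% in the one-dose retest (limit read from the data); inactive = the rest.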

SMILES	HSP90 inh	SENP1 inh	SENP8 block-1	SENP6 block	SENP7 inh	SENP8 block-2	SENP8 conf	SENP6 confirm	SENP7 conf	Casp3 SENP sel	Luc interf
CCOC(=O)c1sc(NC(=O)c2cc3ccccc3o2)nc1C	n	n	n	n	n	n	x	x	x	x	x
CCOC(=O)C(CC(=O)c1ccccc1)CC(=O)c1ccccc1	n	n	n	n	n	n	x	x	x	x	x
O=C(Nc1cccc(Br)c1)c1cc2ccccc2o1	n	n	n	94	n	89	94	94	101	82	88
CCc1ccc(Nc2n[n+](-c3ccccc3)c(/C=C/c3ccccc3)s2)cc1	n	x	x	n	n	n	x	x	x	x	x
CCCCCCN1CC(=O)N2Cc3[nH]c4ccccc4c3C[C@H]2C1=O	n	n	n	n	n	n	x	x	x	x	x
O=C(Nc1ccc(F)c(Cl)c1)c1ccccc1	x	n	n	78	83	77	84	82	95	78	54
O=C(/C=C\Nc1cccc(F)c1)c1ccc2c(c1)OCO2	n	n	n	94	96	56	79	87	92	84	n
CCOc1ccc(NC(=O)C2CCN(C(=O)C3CC(=O)N(c4ccc(C)cc4)C3)CC2)cc1 (stereo not drawn)	n	n	n	n	n	n	x	x	x	x	x
Cc1cc(C2=NNC(=NC3CCCCC3)SC2)c(C)n1-c1c(C)n(C)n(-c2ccccc2)c1=O	n	n	n	n	n	n	x	x	x	x	x
Cc1cc(C)c(S(=O)(=O)N2CCN(c3ccccc3)CC2)c(C)c1	n	n	n	n	n	n	x	x	x	x	x
O=S(=O)(c1ccc(F)cc1)N1CCC2(CC1)OCCN2S(=O)(=O)c1cccs1	x	n	n	n	n	n	x	x	x	x	x
O=C(/C=C\Nc1ccccc1Br)c1ccc2c(c1)OCO2	n	n	n	87	89	86	84	93	98	78	n
O=C(N/N=C1/CCc2ccccc21)C1CC1	n	n	n	n	n	n	x	x	x	x	x
N/C(=N\N=C\c1cccc(O)c1)c1nonc1N	29	n	n	95	97	95	97	99	102	98	94
CC1CCCN(CCCN2C(=O)C3C(C(=O)Nc4cccc(Cl)c4)C4C=CC3(O4)C2C(=O)NC2CCCCC2)C1 (stereo not drawn)	n	n	n	n	n	n	x	x	x	x	x
Cc1cc(C(=O)COc2cccc([N+](=O)[O-])c2)c(C)n1C1CC1	x	n	n	58	n	n	67	63	89	66	n
Cc1ccccc1-c1nc2sc3c(c2c(=O)o1)CCC3	n	n	n	88	79	83	n	n	53	n	n
Cc1ccsc1/C=N/NC(=O)c1ccccn1	n	n	n	61	n	n	n	n	78	84	60
COc1ccc(-n2ncc(C(C)NS(=O)(=O)c3ccc(C)s3)c2C)cc1 (stereo not drawn)	n	n	n	n	n	n	x	x	x	x	x
Cc1ccccc1NC(=O)Nc1ccc2c(c1)OCO2	n	n	n	91	96	79	n	74	n	92	n
Cc1c(C(=O)Nc2nccs2)oc2ccc(F)cc12	x	n	n	n	n	n	x	x	x	x	x
Clc1ccc(-c2nnc(SCc3ccon3)o2)c(Cl)c1	n	n	n	70	57	61	n	62	87	64	61
CCN1C=C(C(C)=O)C(=O)CC1	x	n	n	x	x	x	x	x	x	x	x
Oc1ccc(N=Nc2ccccc2)cc1	n	n	n	82.4	67.9	73.6	80.7	79.5	91.2	56.6	82.6
Cc1cccc(N(C(=O)CNC(=O)c2ccco2)C(C(=O)NCC2CCCO2)c2ccccc2)c1 (stereo not drawn)	n	n	n	n	n	n	x	x	x	x	x
